{"source": "ChEMBL document CHEMBL2380219", "about": "“Physalin A induces apoptotic cell death and protective autophagy in HT1080 human fibrosarcoma cells” (J Nat Prod, 2013)", "key": {"HT-1080 [1]": {"tested_on": "HT-1080", "assay": "Induction of apoptosis in human HT1080 cells assessed as increase in apoptotic ratio at 10 uM pretreated with rapamycin for 1 hr prior to compound addition measured after 24 hrs by propidium iodide staining-based FACS flow cytometric analysis", "assay_type": "functional, cell-based"}, "HCT-116": {"tested_on": "HCT-116", "assay": "Cytotoxicity against human HCT116 cells assessed as growth inhibition after 24 hrs by MTT assay", "assay_type": "functional, cell-based", "outline": "(§1)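 Seeded 0.8 × 10^4 cells/well, cultured 24 h, then exposed to 0, 10, 20, 40 or 80 μM for 24 h (DMSO <0.05%) in RPMI 1640 or MEM with 10% FBS. Adherent lines rinsed with PBS, given MTT 2 h at 37 °C. Suspension lines (U937, HL60) given MTT 2 h, then centrifuged. Formazan dissolved in DMSO, A492 read. Inhibition % = (control − sample)/(control − blank) × 100.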"}, "HT-1080 [2]": {"tested_on": "HT-1080", "assay": "Induction of apoptosis in human HT1080 cells assessed as increase in procaspase-3 cleavage at 10 uM pretreated with 3MA for 1 hr prior to compound addition measured after 24 hrs by Western blotting analysis", "assay_type": "functional, cell-based", "outline": "(§2)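 HT1080 cells pretreated 1 h with 1 mM 3MA or 1 nM rapamycin, then co-incubated with 10 μM for 24 h. Adherent and floating cells lysed in Hepes pH 7.4/Triton buffer. 12% SDS-PAGE, nitrocellulose, antibodies against Fas, FADD, caspase-8, caspase-3, PARP and ICAD, ECL detection. Densities normalized to β-actin; n = 3.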"}, "HT-1080 [3]": {"tested_on": "HT-1080", "assay": "Induction of apoptosis in human HT1080 cells assessed as increase in procaspase-8 cleavage at 10 uM pretreated with 3MA for 1 hr prior to compound addition measured after 24 hrs by Western blotting analysis", "assay_type": "functional, cell-based", "outline": "as §2"}, "HT-1080 [4]": {"tested_on": "HT-1080", "assay": "Induction of apoptosis in human HT1080 cells assessed as change in BCL2 expression at 10 uM after 6 to 24 hrs by Western blotting analysis", "assay_type": "functional, cell-based", "outline": "(§3)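 HT1080 cells treated with 10 μM for 6, 12, 18 and 24 h. Adherent and floating cells lysed 60 min at 4 °C in Hepes pH 7.4/1% Triton X-100 buffer with phosphatase and protease inhibitors. Equal protein run on 12% SDS-PAGE, transferred to nitrocellulose, probed with specific antibodies, HRP/ECL detection. Band density normalized to β-actin; n = 3.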"}, "HT-1080 [5]": {"tested_on": "HT-1080", "assay": "Cytotoxicity against human HT1080 cells assessed as growth inhibition after 24 hrs by MTT assay", "assay_type": "functional, cell-based", "settings": "HT-1080, 24 h"}, "HT-1080 [6]": {"tested_on": "HT-1080", "assay": "Induction of apoptosis in human HT1080 cells expressing beclin 1 siRNA assessed as reversal of beclin 1 upregulation at 10 uM after 24 hrs by Western blotting analysis relative to control", "assay_type": "functional, cell-based", "outline": "(§4)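 Beclin 1 or nonspecific siRNA transfected into HT1080 cells (5 × 10^5 seeded a day earlier; transfection mixture for 7 h at 37 °C, then normal medium, 24 h before harvest). Cells then got 10 μM for 24 h. Adherent plus floating cells lysed in Hepes pH 7.4/Triton buffer at 4 °C for 60 min. Equal protein on 12% SDS-PAGE, nitrocellulose, ECL. Bands normalized to β-actin, n = 3.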"}, "HeLa": {"tested_on": "HeLa", "assay": "Cytotoxicity against human HeLa cells assessed as growth inhibition after 24 hrs by MTT assay", "assay_type": "functional, cell-based", "outline": "as §1"}, "U-937": {"tested_on": "U-937", "assay": "Cytotoxicity against human U937 cells assessed as growth inhibition after 24 hrs by MTT assay", "assay_type": "functional, cell-based", "outline": "as §1"}, "HT-1080 [7]": {"tested_on": "HT-1080", "assay": "Induction of apoptosis in human HT1080 cells assessed as change in BAX expression at 10 uM after 6 to 24 hrs by Western blotting analysis", "assay_type": "functional, cell-based", "outline": "as §3"}, "HT-1080 [8]": {"tested_on": "HT-1080", "assay": "Induction of apoptosis in human HT1080 cells expressing beclin 1 siRNA assessed as increase in PARP cleavage at 10 uM after 24 hrs by Western blotting relative to control", "assay_type": "functional, cell-based", "outline": "as §4"}, "A549": {"tested_on": "A549", "assay": "Cytotoxicity against human A549 cells assessed as growth inhibition after 24 hrs by MTT assay", "assay_type": "functional, cell-based", "outline": "as §1"}, "HT-1080 [9]": {"tested_on": "HT-1080", "assay": "Induction of apoptosis in human HT1080 cells assessed as upregulation of FAS protein expression at 10 uM pretreated with rapamycin for 1 hr prior to compound addition measured after 24 hrs by Western blotting analysis", "assay_type": "functional, cell-based", "outline": "as §2"}, "HT-1080 [10]": {"tested_on": "HT-1080", "assay": "Induction of apoptosis in human HT1080 cells expressing beclin 1 siRNA assessed as increase in FAS protein expression at 10 uM after 24 hrs by Western blotting analysis relative to control", "assay_type": "functional, cell-based", "outline": "as §4"}, "HT-1080 [11]": {"tested_on": "HT-1080", "assay": "Induction of apoptosis in human HT1080 cells assessed as PARP cleavage at 10 uM after 6 to 24 hrs by Western blotting analysis", "assay_type": "functional, cell-based", "outline": "as §3"}, "HT-1080 [12]": {"tested_on": "HT-1080", "assay": "Induction of apoptosis in human HT1080 cells expressing beclin 1 siRNA assessed as increase in procaspase-8 cleavage at 10 uM after 24 hrs by Western blotting analysis relative to control", "assay_type": "functional, cell-based", "outline": "as §4"}, "A375-S2": {"tested_on": "A375-S2", "assay": "Cytotoxicity against human A375-S2 cells assessed as growth inhibition after 24 hrs by MTT assay", "assay_type": "functional, cell-based", "outline": "as §1"}, "HT-1080 [13]": {"tested_on": "HT-1080", "assay": "Induction of apoptosis in human HT1080 cells assessed as upregulation of FADD protein expression at 10 uM pretreated with rapamycin for 1 hr prior to compound addition measured after 24 hrs by Western blotting analysis", "assay_type": "functional, cell-based", "outline": "as §2"}, "HT-1080 [14]": {"tested_on": "HT-1080", "assay": "Induction of apoptosis in human HT1080 cells assessed as increase in procaspase-3 cleavage at 10 uM pretreated with rapamycin for 1 hr prior to compound addition measured after 24 hrs by Western blotting analysis", "assay_type": "functional, cell-based", "outline": "as §2"}, "HT-1080 [15]": {"tested_on": "HT-1080", "assay": "Induction of apoptosis in human HT1080 cells assessed as change in cytosolic BID expression at 10 uM after 6 to 24 hrs by Western blotting analysis", "assay_type": "functional, cell-based", "outline": "as §3"}, "HT-1080 [16]": {"tested_on": "HT-1080", "assay": "Induction of autophagy in human HT1080 cells assessed as conversion from LC31to LC32 at 10 uM pretreated with rapamycin for 1 hr prior to compound addition measured after 24 hrs by Western blotting analysis", "assay_type": "functional, cell-based", "outline": "(§5)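 HT1080 cells pretreated 1 h with 1 mM 3MA or 1 nM rapamycin, then 10 μM added for 24 h. Adherent and floating cells lysed in Hepes pH 7.4/Triton buffer. Equal protein on 12% SDS-PAGE and nitrocellulose, probed for beclin 1 and LC3, ECL detection. Normalized to β-actin, n = 3.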"}, "HT-1080 [17]": {"tested_on": "HT-1080", "assay": "Induction of autophagy in human HT1080 cells assessed as upregulation of beclin 1 at 10 uM pretreated with rapamycin for 1 hr prior to compound addition measured after 24 hrs by Western blotting analysis", "assay_type": "functional, cell-based", "outline": "as §5"}, "HT-1080 [18]": {"tested_on": "HT-1080", "assay": "Induction of apoptosis in human HT1080 cells assessed as upregulation of FAS protein expression at 10 uM pretreated with 3MA for 1 hr prior to compound addition measured after 24 hrs by Western blotting analysis", "assay_type": "functional, cell-based", "outline": "as §2"}, "PBMC": {"tested_on": "PBMC", "assay": "Cytotoxicity against human PBMC at 10 to 20 uM after 24 to 48 hrs by MTT assay", "assay_type": "cell-based", "outline": "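PBMC from fresh blood of three healthy male donors. Blood diluted 1:3 in PBS, layered on Ficoll-Hypaque (1.077 g/mL), spun 900g 30 min. Band washed 400g 10 min, cells resuspended in complete RPMI-1640 in 96-well plates. Treated with 0, 10, 20, 40 or 80 μM for 24 and 48 h, then MTT. Means ± SD of three independent experiments.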"}, "HT-1080 [19]": {"tested_on": "HT-1080", "assay": "Induction of apoptosis in human HT1080 cells assessed as appearance of cleaved procaspase-9 at 10 uM after 6 to 24 hrs by Western blotting analysis", "assay_type": "functional, cell-based", "outline": "as §3"}}, "note": "The source made the active and inactive calls. The calls are words filed in the database; no cut-off is given here."}
{"smiles": "C=C1C(=O)O[C@@H]2C[C@@]1(C)[C@@H]1C(=O)[C@]3(O)O[C@]14[C@@]2(C)OC(=O)[C@@]4(O)CC[C@H]1[C@H]3[C@H](O)C=C2CC=CC(=O)[C@@]21C", "note": "[PHYSALIN A]", "values": [{"measurement": "Activity", "setting": "HT-1080 [1]", "value": "inactive"}, {"measurement": "growth inhibition (GI)", "setting": "HCT-116", "value": "Dose-dependent effect"}, {"measurement": "Activity", "setting": "HT-1080 [2]", "value": "Active"}, {"measurement": "Activity", "setting": "HT-1080 [3]", "value": "Active"}, {"measurement": "Activity", "setting": "HT-1080 [4]", "value": "inactive"}, {"measurement": "IC50", "setting": "HT-1080 [5]", "value": 10.7, "unit": "µM"}, {"measurement": "Activity", "setting": "HT-1080 [6]", "value": "Active"}, {"measurement": "growth inhibition (GI)", "setting": "HeLa", "value": "Dose-dependent effect"}, {"measurement": "growth inhibition (GI)", "setting": "U-937", "value": "Dose-dependent effect"}, {"measurement": "Activity", "setting": "HT-1080 [7]", "value": "inactive"}, {"measurement": "Activity", "setting": "HT-1080 [8]", "value": "Active"}, {"measurement": "growth inhibition (GI)", "setting": "A549", "value": "Dose-dependent effect"}, {"measurement": "Activity", "setting": "HT-1080 [9]", "value": "inactive"}, {"measurement": "Activity", "setting": "HT-1080 [10]", "value": "Active"}, {"measurement": "Activity", "setting": "HT-1080 [11]", "value": "Active"}, {"measurement": "Activity", "setting": "HT-1080 [12]", "value": "Active"}, {"measurement": "growth inhibition (GI)", "setting": "A375-S2", "value": "Dose-dependent effect"}, {"measurement": "Activity", "setting": "HT-1080 [13]", "value": "inactive"}, {"measurement": "Activity", "setting": "HT-1080 [14]", "value": "inactive"}, {"measurement": "Activity", "setting": "HT-1080 [15]", "value": "inactive"}, {"measurement": "Activity", "setting": "HT-1080 [16]", "value": "Active"}, {"measurement": "Activity", "setting": "HT-1080 [17]", "value": "Active"}, {"measurement": "Activity", "setting": "HT-1080 [18]", "value": "Active"}, {"measurement": "Activity", "setting": "PBMC", "value": "Non-toxic"}, {"measurement": "Activity", "setting": "HT-1080 [19]", "value": "inactive"}]}
